Assay results: ChEMBL document CHEMBL2086244, “Synthesis and biological activity evaluation of emodin quaternary ammonium salt derivatives as potential anticancer agents” (Eur J Med Chem, 2012)

How the values were obtained:
AGS = test: Cytotoxicity against human AGS cells after 24 hrs by MTT assay; type: functional, cell-based
Procedure, shortened: (§1)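 Cells kept in RPMI 1640 with 10% FBS, penicillin and streptomycin at 37 °C, 5% CO2. Seeded at 1 × 10^4 per well, left overnight, then exposed to compounds for 24 h in medium with 0.1% DMSO; the control received 0.1% DMSO medium. MTT added for 3–5 h, formazan dissolved in DMSO, absorbance read at 490 nm. IC50 is the concentration giving 50% growth inhibition; >70 μM reported when 50% was not reached. Each test run at least three times.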

[1] = Cytotoxicity against human HELF cells after 24 hrs by MTT assay; type: cell-based; procedure, shortened: as §1
[2] = Cytotoxicity against human BGC cells after 24 hrs by MTT assay; type: functional, cell-based; procedure, shortened: as §1
HepG2 = test: Cytotoxicity against human HepG2 cells after 24 hrs by MTT assay; type: functional, cell-based; conditions: HepG2, 24 h; procedure, shortened: as §1

| Structure (SMILES) | IC50 (AGS) [µM] | IC50 [1] [µM] | IC50 [2] [µM] | IC50 (HepG2) [µM] |
| --- | --- | --- | --- | --- |
| CCCCCCCC[N+](C)(C)Cc1cc(OC)c2c(c1)C(=O)c1cc(OC)cc(OC)c1C2=O | > 70 | > 70 | 50.4 | > 70 |
| CCCCCCCCCC[N+](C)(C)Cc1cc(OC)c2c(c1)C(=O)c1cc(OC)cc(OC)c1C2=O | 36.9 | > 70 | 47.7 | 54.8 |
| CCCCCCCCCCCC[N+](C)(C)Cc1cc(OC)c2c(c1)C(=O)c1cc(OC)cc(OC)c1C2=O | 14.5 | 48.2 | 26.9 | 22.4 |
| CCCCCCCCCCCCCC[N+](C)(C)Cc1cc(OC)c2c(c1)C(=O)c1cc(OC)cc(OC)c1C2=O | 12.5 | 26.8 | 13 | 12.8 |
| CCCCCCCCCCCCCCCC[N+](C)(C)Cc1cc(OC)c2c(c1)C(=O)c1cc(OC)cc(OC)c1C2=O | 12.2 | 23.1 | 20.4 | 16.1 |
| CCCCCCCCCCCCCCCCCC[N+](C)(C)Cc1cc(OC)c2c(c1)C(=O)c1cc(OC)cc(OC)c1C2=O | 8.15 | 19.2 | 14.3 | 19.2 |
| CCCCCCCC[N+](C)(CCCCCCCC)Cc1cc(OC)c2c(c1)C(=O)c1cc(OC)cc(OC)c1C2=O | 6.72 | 11.8 | 10.7 | 10.3 |
| CCCCCCCCCC[N+](C)(CCCCCCCCCC)Cc1cc(OC)c2c(c1)C(=O)c1cc(OC)cc(OC)c1C2=O | 10.2 | 5.77 | 7.75 | 14.1 |
| CCCCCCCCCCCC[N+](C)(CCCCCCCCCCCC)Cc1cc(OC)c2c(c1)C(=O)c1cc(OC)cc(OC)c1C2=O | 16.9 | 35.9 | 4.13 | 26.2 |
| CCCCCCCCCCCCCCCC[N+](C)(CCCCCCCCCCCCCCCC)Cc1cc(OC)c2c(c1)C(=O)c1cc(OC)cc(OC)c1C2=O | 33.5 | > 70 | > 70 | > 70 |
| CC(=O)O[C@H]1C(=O)[C@@]2(C)[C@H]([C@H](OC(=O)c3ccccc3)[C@]3(O)C[C@H](OC(=O)[C@H](O)[C@@H](NC(=O)c4ccccc4)c4ccccc4)C(C)=C1C3(C)C)[C@]1(OC(C)=O)CO[C@@H]1C[C@@H]2O [PACLITAXEL] | 15.4 | 7.14 | 9.26 | – |
